Results from ChEMBL document CHEMBL5303300, “EUbOPEN Chemogenomics Library - Multiplex” (2023).
Several values for one entry are separate records, joined by “and”; a condition that tells them apart may be missing. Equal entries are not always repeated.

System: Fibroblast
Test: Multiplex assay against human fibroblast
Assay type: toxicity, cell-based
Conditions: number of replicates 2
Summary of the method: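 At seeding, live cells were stained with Hoechst33342, BioTracker Green Microtubule Cytoskeleton Dye, MitoTracker Red and Annexin V Alexa Fluor 680. After compound addition they were imaged on a CQ1 microscope at 37°C and 5% CO2, and CellPathfinder machine-learning gating sorted them into Hoechst high-intensity objects or normal cells, with normal cells further split into healthy, pyknosed or fragmented nuclei and pyknosed cells into mitotic or apoptotic. Tubulin, mitochondrial-mass and membrane-permeability phenotypes are given as per cents of cells with healthy nuclei.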

[1] = 12 h, 1 µM, compound concentration 1 uM
[2] = 12 h, 10 µM, compound concentration 10 uM
[3] = 24 h, 1 µM, compound concentration 1 uM
[4] = 24 h, 10 µM, compound concentration 10 uM
[5] = 48 h, 1 µM, compound concentration 1 uM
[6] = 48 h, 10 µM, compound concentration 10 uM

CCc1cnn2c(NCc3ccc[n+]([O-])c3)cc(N3CCCCC3CCO)nc12 (configuration not stated)
Population Apoptotic (%) [1]: 35% and 55%
Population Fragmented Nuclei (%) [1]: 7% and 13%
Population Healthy Nuclei (%) [1]: 73% and 62%
Population Hoechst High Intensity Objects (%) [1]: 0%
Population Membrane Permeable-Phenotype (%) [1]: 3% and 4%
Population Mitochondria Different-Phenotype (%) [1]: 1% and 0%
Population Mitotic Cells (%) [1]: 65% and 44%
Population Normal (%) [1]: 100%
Population Pyknosed Nuclei (%) [1]: 19% and 23%
Population Tubulin-Different-Phenotype (%) [1]: 13% and 9%
Total Cell Count [1]: 209 and 219
Population Apoptotic (%) [2]: 42% and 55%
Population Fragmented Nuclei (%) [2]: 6% and 7%
Population Healthy Nuclei (%) [2]: 75%
Population Hoechst High Intensity Objects (%) [2]: 0%
Population Membrane Permeable-Phenotype (%) [2]: 5% and 7%
Population Mitochondria Different-Phenotype (%) [2]: 2% and 3%
Population Mitotic Cells (%) [2]: 57% and 44%
Population Normal (%) [2]: 99% and 100%
Population Pyknosed Nuclei (%) [2]: 17% and 16%
Population Tubulin-Different-Phenotype (%) [2]: 31% and 26%
Total Cell Count [2]: 191 and 174
Population Apoptotic (%) [3]: 59% and 63%
Population Fragmented Nuclei (%) [3]: 9% and 13%
Population Healthy Nuclei (%) [3]: 68% and 67%
Population Hoechst High Intensity Objects (%) [3]: 0%
Population Membrane Permeable-Phenotype (%) [3]: 7% and 3%
Population Mitochondria Different-Phenotype (%) [3]: 2% and 0%
Population Mitotic Cells (%) [3]: 40% and 36%
Population Normal (%) [3]: 100%
Population Pyknosed Nuclei (%) [3]: 22% and 19%
Population Tubulin-Different-Phenotype (%) [3]: 18% and 10%
Total Cell Count [3]: 188 and 213
Population Apoptotic (%) [4]: 68% and 52%
Population Fragmented Nuclei (%) [4]: 8% and 9%
Population Healthy Nuclei (%) [4]: 77% and 75%
Population Hoechst High Intensity Objects (%) [4]: 0%
Population Membrane Permeable-Phenotype (%) [4]: 10% and 4%
Population Mitochondria Different-Phenotype (%) [4]: 2% and 6%
Population Mitotic Cells (%) [4]: 32% and 48%
Population Normal (%) [4]: 100%
Population Pyknosed Nuclei (%) [4]: 13% and 15%
Population Tubulin-Different-Phenotype (%) [4]: 43% and 38%
Total Cell Count [4]: 181 and 162
Population Apoptotic (%) [5]: 65% and 64%
Population Fragmented Nuclei (%) [5]: 9% and 12%
Population Healthy Nuclei (%) [5]: 55% and 61%
Population Hoechst High Intensity Objects (%) [5]: 0%
Population Membrane Permeable-Phenotype (%) [5]: 8% and 9%
Population Mitochondria Different-Phenotype (%) [5]: 0% and 3%
Population Mitotic Cells (%) [5]: 34% and 35%
Population Normal (%) [5]: 100% and 99%
Population Pyknosed Nuclei (%) [5]: 35% and 26%
Population Tubulin-Different-Phenotype (%) [5]: 15% and 17%
Total Cell Count [5]: 188 and 216
Population Apoptotic (%) [6]: 73% and 63%
Population Fragmented Nuclei (%) [6]: 11% and 6%
Population Healthy Nuclei (%) [6]: 63%
Population Hoechst High Intensity Objects (%) [6]: 0%
Population Membrane Permeable-Phenotype (%) [6]: 14% and 20%
Population Mitochondria Different-Phenotype (%) [6]: 1% and 4%
Population Mitotic Cells (%) [6]: 26% and 36%
Population Normal (%) [6]: 100% and 99%
Population Pyknosed Nuclei (%) [6]: 25% and 29%
Population Tubulin-Different-Phenotype (%) [6]: 43% and 41%
Total Cell Count [6]: 179 and 149

COc1nc2ccc([C@@](O)(c3ccc(Cl)cc3)c3cncn3C)cc2c(Cl)c1Cc1ccc(-n2cccn2)cc1 [JNJ-53721590]
Population Apoptotic (%) [1]: 30%
Population Fragmented Nuclei (%) [1]: 6% and 11%
Population Healthy Nuclei (%) [1]: 68% and 55%
Population Hoechst High Intensity Objects (%) [1]: 0%
Population Membrane Permeable-Phenotype (%) [1]: 9% and 11%
Population Mitochondria Different-Phenotype (%) [1]: 2% and 1%
Population Mitotic Cells (%) [1]: 69%
Population Normal (%) [1]: 100%
Population Pyknosed Nuclei (%) [1]: 24% and 32%
Population Tubulin-Different-Phenotype (%) [1]: 38% and 37%
Total Cell Count [1]: 210 and 189
Population Apoptotic (%) [2]: 37% and 45%
Population Fragmented Nuclei (%) [2]: 14% and 7%
Population Healthy Nuclei (%) [2]: 63% and 67%
Population Hoechst High Intensity Objects (%) [2]: 0%
Population Membrane Permeable-Phenotype (%) [2]: 20%
Population Mitochondria Different-Phenotype (%) [2]: 5% and 3%
Population Mitotic Cells (%) [2]: 62% and 55%
Population Normal (%) [2]: 99% and 100%
Population Pyknosed Nuclei (%) [2]: 21% and 24%
Population Tubulin-Different-Phenotype (%) [2]: 73%
Total Cell Count [2]: 206 and 241
Population Apoptotic (%) [3]: 62% and 56%
Population Fragmented Nuclei (%) [3]: 6% and 14%
Population Healthy Nuclei (%) [3]: 68% and 62%
Population Hoechst High Intensity Objects (%) [3]: 0%
Population Membrane Permeable-Phenotype (%) [3]: 3% and 10%
Population Mitochondria Different-Phenotype (%) [3]: 2% and 9%
Population Mitotic Cells (%) [3]: 37% and 43%
Population Normal (%) [3]: 100%
Population Pyknosed Nuclei (%) [3]: 25% and 23%
Population Tubulin-Different-Phenotype (%) [3]: 31% and 37%
Total Cell Count [3]: 199 and 197
Population Apoptotic (%) [4]: 51% and 70%
Population Fragmented Nuclei (%) [4]: 20% and 12%
Population Healthy Nuclei (%) [4]: 62% and 60%
Population Hoechst High Intensity Objects (%) [4]: 0%
Population Membrane Permeable-Phenotype (%) [4]: 9% and 6%
Population Mitochondria Different-Phenotype (%) [4]: 18% and 20%
Population Mitotic Cells (%) [4]: 48% and 29%
Population Normal (%) [4]: 100% and 99%
Population Pyknosed Nuclei (%) [4]: 16% and 27%
Population Tubulin-Different-Phenotype (%) [4]: 75% and 69%
Total Cell Count [4]: 218 and 241
Population Apoptotic (%) [5]: 85% and 72%
Population Fragmented Nuclei (%) [5]: 10% and 13%
Population Healthy Nuclei (%) [5]: 72% and 67%
Population Hoechst High Intensity Objects (%) [5]: 0%
Population Membrane Permeable-Phenotype (%) [5]: 3% and 2%
Population Mitochondria Different-Phenotype (%) [5]: 0% and 1%
Population Mitotic Cells (%) [5]: 14% and 27%
Population Normal (%) [5]: 100%
Population Pyknosed Nuclei (%) [5]: 17% and 19%
Population Tubulin-Different-Phenotype (%) [5]: 20% and 15%
Total Cell Count [5]: 205
Population Apoptotic (%) [6]: 87%
Population Fragmented Nuclei (%) [6]: 26% and 18%
Population Healthy Nuclei (%) [6]: 64%
Population Hoechst High Intensity Objects (%) [6]: 0%
Population Membrane Permeable-Phenotype (%) [6]: 1% and 2%
Population Mitochondria Different-Phenotype (%) [6]: 7% and 8%
Population Mitotic Cells (%) [6]: 12%
Population Normal (%) [6]: 99% and 100%
Population Pyknosed Nuclei (%) [6]: 9% and 16%
Population Tubulin-Different-Phenotype (%) [6]: 63% and 53%
Total Cell Count [6]: 247 and 282
